Hits are enriched below; roughly 2.1% of the tested compounds scored in any of these assays.
ASAP1 inh = inhibitors of human ASAP1 ArfGAP activity. inhibition, % at 16.5 µM. actives 0.19% (n = 360,000). ASAP1-stimulated ARF1 GTP hydrolysis, GDP FP detection. Q9ULH1; in the data active = inhibition above about 25%;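 also: 0% = vehicle with enzyme and substrate and 100% = no enzyme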
Target sequence (Q9ULH1 325-724 limits assumed): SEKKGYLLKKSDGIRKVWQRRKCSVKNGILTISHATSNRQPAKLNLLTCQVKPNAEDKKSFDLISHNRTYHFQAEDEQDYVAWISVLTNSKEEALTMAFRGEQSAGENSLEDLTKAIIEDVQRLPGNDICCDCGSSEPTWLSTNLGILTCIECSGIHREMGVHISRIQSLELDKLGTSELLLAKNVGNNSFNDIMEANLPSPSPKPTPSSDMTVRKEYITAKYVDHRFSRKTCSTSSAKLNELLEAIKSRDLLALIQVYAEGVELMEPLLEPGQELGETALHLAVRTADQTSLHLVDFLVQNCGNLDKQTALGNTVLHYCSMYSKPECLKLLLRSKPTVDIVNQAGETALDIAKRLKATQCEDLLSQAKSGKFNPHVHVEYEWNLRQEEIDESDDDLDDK
A3A deaminase = inhibitors of human APOBEC3A DNA deaminase | P31941 | recombinant A3A, FAM/TAMRA ssDNA deamination fluorescence | inhibition, % at 20 µM | actives 0.41% (n = 330,000) | AID 493011;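 active = at least 40% inhibition at 20 µM here, with at most 30% in a related deaminase screen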;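 also: plate controls were A3A with DMSO for no effect and wells lacking A3A enzyme for full effect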
ARFGAP1 inhibitor = rat ARFGAP1 inhibition. Q62848. Arfgap1-stimulated ARF1 GTP hydrolysis, GDP FP detection. inhibition, % at 16.5 µM. actives 0.26% (n = 360,000). AID 651572;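 active = inhibition above a per-plate limit, mean inhibition of low control wells plus 3 SD, cut at about 25% in these data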;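 also: 0% = DMSO wells with enzyme and 100% = wells lacking Arfgap1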
Target sequence (Q62848 1-136 limits assumed): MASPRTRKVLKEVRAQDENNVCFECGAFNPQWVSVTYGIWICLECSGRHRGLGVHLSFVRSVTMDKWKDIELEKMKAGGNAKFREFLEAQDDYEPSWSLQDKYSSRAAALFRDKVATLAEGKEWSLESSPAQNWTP
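Material – truncated rat Arfgap1 GAP domain · Buffer or medium – HEPES-based buffer, pH 7.5 · Reagent – human ARF1(Δ1-17)-GTP substrate · Dosing – 16.5 µM single point, 1.26% DMSO · Schedule – GTP hydrolysis reaction 2 h at 25 °C · Technique – GDP detection by fluorescence polarization · Benchmarks – No-Arfgap1 wells (100%) versus DMSO full-reaction wells (0%) · Repeats – single replicate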
Mot1-301 SUMO = inhibitors of SUMOylation pathway: yeast Mot1-301 growth rescue; actives 1% (n = 320,000); growth rescue, % at 18.8 µM; S. cerevisiae Mot1-301 growth rescue, ATP luminescence, 38.5C; percent above DMSO median, 100 means doubled;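 active = every valid replicate shows activation above 250% relative to neutral control wells; inactive = the rest, any valid replicate at or below 250%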;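 also: OY570 slx delta 5 strain wells were the positive control but not used for scaling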
APOBEC3G inh = blocks human APOBEC3G single-stranded DNA deamination; actives 0.28% (n = 330,000); inhibition, % at 20 µM; recombinant A3G, ssDNA deamination FAM/TAMRA fluorescence; Q9HC16; AID 493012;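 active = inhibition of at least 40% at 20 µM, with no more than 30% in the related APOBEC3A deaminase screen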;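 also: plate controls were DMSO wells with A3G for no effect and wells lacking A3G enzyme for full effect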
C2C12 statin = suppression of simvastatin myotoxicity. C2C12 myotubes + simvastatin, ATP luminescence, 48 h; scaled: DMSO 0, geranylgeraniol control 100. rescue of ATP level, % at 7.49 µM. actives 0.78% (n = 330,000). AID 602340;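 active = mean ATP rescue above about 67%, or every replicate alone reaching that limit, limit read from the data, passing the limit was not always enough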;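 also: myotubes were challenged with 10 µM simvastatin during compound exposure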
APOBEC3G confirm = APOBEC3G (human) deaminase inhibition, confirmed; recombinant A3G ssDNA deaminase, UDG/FAM-TAMRA fluorescence; inhibition, % at 20 µM; actives 72% (n = 890); AID 493152; shares compounds with APOBEC3G inh;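 active = inhibition reaching a set limit in any replicate at 20 µM, the limit being 80% of the first screen's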
UDG ctr A3G = E. coli UDG inhibition in APOBEC3G counter-screen | shares compounds with APOBEC3G inh | UDG counterscreen, FAM/TAMRA oligo fluorescence | inhibition, % at 20 µM | 710 tested, under 10 active | AID 504715;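 active = compounds giving 40% or more inhibition at 20 µM in any one of the three replicates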;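 also: plate controls were DMSO wells with UDG and oligo for no effect and DMSO wells lacking both for full effect; inhibitors lower the FAM signal released by uracil excision and alkaline cleavage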
An asterisk follows results filed as active; nt = no result given.

SMILES	ASAP1 inh	A3A deaminase	ARFGAP1 inhibitor	Mot1-301 SUMO	APOBEC3G inh	C2C12 statin	APOBEC3G confirm	UDG ctr A3G
CO[C@@H]1CN(C)C(=O)c2ccc(NC(=O)NC(C)C)cc2OC[C@@H](C)N(C(=O)CC2CC2)C[C@H]1C	nt	nt	nt	nt	nt	-3.0	nt	nt
CN1C(=O)c2cc(NC(=O)c3ccccc3)ccc2OC[C@@H]2O[C@@H](CC(=O)NCC3CC3)CC[C@@H]21	nt	nt	nt	nt	nt	-14.0	nt	nt
COc1ccccc1NS(=O)(=O)c1cc(NC(=O)c2ccc(Cl)nc2)ccc1N1CCCC1	nt	2.1	nt	-12.9	65.7*	-19.7	68.5*	-3.7
S=C(c1ccc(Br)cc1)N1CCN(Cc2ccccc2)CC1	-3.2	0.2	11.8	67.2	40.4*	3.7	29.4	nt
COc1ccccc1NS(=O)(=O)c1cc(N)ccc1N1CCCCC1	4.6	4.5	4.9	251.6	49.0*	nt	62.2*	0.4
CCn1c(CSc2nc3ccccc3s2)n[nH]c1=S	-7.1	0.1	1.6	-18.5	46.7*	32.7	59.2*	-3.3
S=c1nc(-c2ccccc2)n(-c2ccccc2)[nH]1	12.6	-5.7	2.8	-8.2	48.1*	-5.0	86.7*	-1.8
CCn1c(-c2ccc(Cl)cc2)n[nH]c1=S	-3.2	-1.6	7.6	177.4	53.8*	21.5	80.1*	0.6
C=CCn1c(CSc2nc3ccccc3s2)n[nH]c1=S	4.8	-3.1	-0.5	68.1	44.6*	nt	74.5*	-1.8
Nc1cc(S(=O)(=O)Nc2ccccc2Cl)ccc1N1CCCCC1	-5.3	3.2	-7.7	-7.8	49.0*	-25.2	47.2*	1.9
C[C@H]1CN([C@@H](C)CO)C(=O)c2cccc(NC(=O)Nc3ccc4c(c3)OCO4)c2O[C@H]1CN(C)S(=O)(=O)c1ccc(F)cc1	nt	nt	nt	nt	nt	11.9	nt	nt
COc1cc(/C=N/N2CCN(Cc3ccc(C)cc3)CC2)cc(OC)c1O	-13.2	0.8	0.7	-11.6	54.4*	10.7	-0.8	nt
CC=Cc1ccc2n(c1=O)C[C@H]1[C@H](CO)[C@@H](C(=O)NCCC)[C@@H]2N1CC1CC1 (mixture of isomers)	nt	nt	nt	nt	nt	-14.3	nt	nt
CC(O)CC(C(=O)NNc1ccccc1)C(=O)NNc1ccccc1 (centres undefined)	-0.7	-1.8	3.7	606.5*	43.6*	-0.2	1.5	-2.9
CC(C)NC(=O)Nc1cccc2c1O[C@@H](CN(C)Cc1ccncc1)[C@@H](C)CN([C@H](C)CO)C2=O	nt	nt	nt	nt	nt	0.1	nt	nt
CCc1c(C)nc(N2CCN(c3ccccc3)CC2)[nH]c1=O	-4.1	-6.7	-1.2	2.6	-3.8	24.2	nt	nt
O=[N+]([O-])c1cccc(/C=N/n2c(-c3cccnc3)n[nH]c2=S)c1	-2.3	1.2	4.9	-2.1	69.5*	nt	74.4*	2.7
CCN(CC)c1ccc(NC(=O)c2ccccn2)cc1S(=O)(=O)Nc1ccccc1OC	-6.3	3.5	11.7	nt	56.2*	9.2	50.8*	-3.1
COCC(=O)N(C)C[C@H]1Oc2cc(C#CCN(C)C)ccc2S(=O)(=O)N([C@@H](C)CO)C[C@@H]1C	nt	nt	nt	nt	nt	-4.8	nt	nt
COc1ccccc1CN1C(=O)CN(C2CCCCCC2)C(=O)C1c1ccc(F)cc1 (centres undefined)	1.1	2.7	-12.0	-9.8	0.8	-5.2	nt	nt
CC(=O)Nc1ccc(CN2CCCC(CO)(Cc3ccccc3C)C2)cc1 (centres undefined)	-8.7	-5.2	4.9	-3.4	-6.1	nt	nt	nt
COc1ccc(N2C(=O)CS(=O)C(c3ccccc3)C2=O)cc1 (centres undefined)	3.5	-3.8	-9.9	-41.2	54.3*	nt	89.5*	-4.0
Cc1cc(C)n2c(SCc3ccc(Br)cc3)nnc2n1	1.9	-1.9	4.9	-31.5	-0.6	nt	nt	nt
C[C@@H]1CN([C@@H](C)CO)S(=O)(=O)c2ccc(C#C[C@@H](C)O)cc2O[C@H]1CN(C)Cc1ccccn1	nt	nt	nt	nt	nt	-18.0	nt	nt
CN=c1nc(-c2ccccc2)n(-c2ccccc2)s1	2.6	-2.1	4.4	285.5	79.5*	7.1	95.5*	-3.3
Cc1ccc(C(=O)NNC(=O)CSc2nnc3c(n2)[nH]c2ccc(F)cc23)cc1	-5.9	17.6	0.1	44.6	56.5*	-1.8	64.3*	0.2

Source: PubChem BioAssay (several laboratories)
